Calls of active or inactive are those of the source. No cut-off for these calls is given here.
Assays:
[1] = Clearance in iv dosed Beagle dog blood after 24 hrs by LC-MS analysis; assay type: ADME, organism-based, Canis lupus familiaris; settings: whole blood
Method in brief: (§1)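 Male Wistar rats and female beagle dogs. iv in plasma/DMSO (rat) or H2O/PEG 400/EtOH (dog). Oral gavage in H2O/PEG 400/EtOH for both. Rats jugular-catheterised ≥1 d before dosing. Usually >10 blood samples, at least two after 24 h. Plasma quantified by LC-MS with internal standard. CL, t1/2, Vss and F calculated from plasma curves. Blood clearance via blood/plasma ratio (20 min blood incubation).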

[2] = Terminal half life in iv dosed Wistar rat blood after 24 hrs by LC-MS analysis; assay type: ADME, organism-based; settings: whole blood, read-out: beta t1/2 (converted); method in brief: as §1
[3] = Terminal half life in iv dosed Beagle dog blood after 24 hrs by LC-MS analysis; assay type: ADME, organism-based, Canis lupus familiaris; settings: whole blood, read-out: beta t1/2 (converted); method in brief: as §1
Cytochrome P450 2B6 = target: T1, Cytochrome P450 2B6 (Homo sapiens, UniProt P20813); assay: Inhibition of human liver microsomes CYP2B6 using bupropion as substrate; assay type: ADME
T1 sequence (P20813 whole entry): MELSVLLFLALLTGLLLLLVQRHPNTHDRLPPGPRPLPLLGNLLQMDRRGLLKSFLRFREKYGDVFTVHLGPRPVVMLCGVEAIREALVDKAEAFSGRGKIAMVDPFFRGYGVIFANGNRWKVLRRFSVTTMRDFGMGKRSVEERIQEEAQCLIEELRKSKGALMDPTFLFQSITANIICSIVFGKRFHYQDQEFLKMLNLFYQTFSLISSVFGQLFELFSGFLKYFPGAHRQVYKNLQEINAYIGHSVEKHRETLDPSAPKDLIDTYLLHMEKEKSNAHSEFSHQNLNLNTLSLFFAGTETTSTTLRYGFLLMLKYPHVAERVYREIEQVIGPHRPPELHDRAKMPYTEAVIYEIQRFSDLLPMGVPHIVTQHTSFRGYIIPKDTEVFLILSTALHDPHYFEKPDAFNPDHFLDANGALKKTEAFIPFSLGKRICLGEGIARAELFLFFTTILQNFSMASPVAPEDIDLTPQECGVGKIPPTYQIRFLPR

Cytochrome P450 2C8 = target: T2, Cytochrome P450 2C8 (Homo sapiens, UniProt P10632); assay: Inhibition of human liver microsomes CYP2C8 using amodiaquine as substrate; assay type: ADME
T2 sequence (P10632 whole entry): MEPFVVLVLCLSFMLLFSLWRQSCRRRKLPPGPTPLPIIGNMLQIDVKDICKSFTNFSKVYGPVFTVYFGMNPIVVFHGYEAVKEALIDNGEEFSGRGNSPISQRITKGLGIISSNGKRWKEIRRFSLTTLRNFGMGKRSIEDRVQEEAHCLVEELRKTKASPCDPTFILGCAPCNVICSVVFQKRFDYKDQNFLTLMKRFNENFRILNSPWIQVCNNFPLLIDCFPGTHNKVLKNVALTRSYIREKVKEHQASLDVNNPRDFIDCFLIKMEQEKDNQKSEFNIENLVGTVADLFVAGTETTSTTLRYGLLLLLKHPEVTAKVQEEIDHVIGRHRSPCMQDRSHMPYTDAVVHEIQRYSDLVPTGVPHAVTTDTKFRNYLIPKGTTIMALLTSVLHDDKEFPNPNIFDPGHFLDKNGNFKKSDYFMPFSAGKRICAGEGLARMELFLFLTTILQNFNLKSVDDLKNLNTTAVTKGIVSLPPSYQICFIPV

Cytochrome P450 3A4 = Cytochrome P450 3A4 (Homo sapiens, UniProt P08684); assay: Inhibition of human liver microsomes CYP3A4 using testosterone as substrate; assay type: ADME
Homo sapiens = species on record: Homo sapiens; assay: Stimulation of sGC (unknown origin) using alpha-[32P]-GTP as substrate assessed as increase in [32P]-cGMP formation at 100 uM in presence of sGC inhibitor ODQ
Method in brief: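 Purified recombinant sGC (0.2 μg/mL) assayed by [32P]-cGMP formation from α-[32P]-GTP, with 200 μM GTP, 3 mM Mn2+/Mg2+ and 1 mM cGMP. Substrate turnover kept <10%. DMSO ≤1% (v/v). ODQ present. Activity expressed as x-fold over basal. Duplicates, repeated five times.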

[4] = Stimulation of rat sGC expressed in CHO cells using GTP as substrate assessed as increase in cGMP formation treated for 6 mins by luminescence assay; assay type: cell-based
Method in brief: (§2)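 CHO reporter cells overexpressing sGC, cultured 1 or 2 d, then loaded 3 h with coelenterazine in calcium-free Tyrode. Compound serial dilutions applied 6 min. Calcium added (final 3 mM) and luminescence read for 40 s by CCD camera. SNAP co-applied at 30 or 100 nM where stated. ODQ condition: 10 μM ODQ pretreatment for 3 h.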

[5] = Stimulation of rat sGC expressed in CHO cells using GTP as substrate assessed as increase in cGMP formation treated for 6 mins in presence of 30 nM SNAP by luminescence assay; assay type: cell-based; method in brief: as §2
[6] = Stimulation of rat sGC expressed in CHO cells using GTP as substrate assessed as increase in cGMP formation treated for 6 mins in presence of sGC inhibitor ODQ by luminescence assay; assay type: cell-based; method in brief: as §2
Aorta = assay: Inhibition of phenylephrine-induced contractions in Chinchilla rabbit aortic rings administered at the beginning of the last resting period of 28 mins; assay type: functional; settings: Oryctolagus cuniculus
Saphenous artery = assay: Vasorelaxant activity in nirate-tolerant Chinchilla rabbit saphenous artery ring administered at the beginning of the last resting period of 28 mins in presence of sorbide dinitrate; assay type: functional; settings: Oryctolagus cuniculus
Heart = assay: Antihypertensive activity in Wistar Langendorff-perfused heart rat model assessed as reduction in coronary perfusion pressure administered for 20 mins; assay type: functional, tissue-based
Method in brief: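 Male Wistar rats (200−250 g) anesthetized with Narcoren 100 mg/kg ip. Excised heart Langendorff-perfused at constant flow 10 mL/min with Krebs−Henseleit buffer gassed with 95% O2/5% CO2. Values expressed as relative change from baseline before compound application.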

Rattus norvegicus [7] = assay: Antihypertensive activity in L-NAME-treated renin transgenic rat co-expressing RenTG(mRRen2)27 assessed as reduction in heart hypertrophy in right ventricle administered qd via oral gavage up to 21 days relative to control; assay type: functional
Method in brief: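 Renin transgenic RenTG(mRRen2)27 male rats, 8 weeks old, on L-NAME drinking water (50 mg/L). Dosed by gavage qd with placebo (n = 20) or 3 or 10 mg/kg/day (n = 15 each). At day 22 animals were anesthetized and sacrificed, and left and right ventricles were dissected and weighed for hypertrophy. Unpaired t test versus placebo.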

Rattus norvegicus [8] = assay: Antihypertensive activity in L-NAME-treated renin transgenic rat co-expressing RenTG(mRRen2)27 assessed as reduction in plasma ANP levels at 3 to 10 mg/kg administered qd via oral gavage up to 21 days; assay type: functional, organism-based
Method in brief: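 Male RenTG(mRRen2)27 rats, 8 weeks old, given L-NAME in drinking water (50 mg/L) throughout. Randomised to placebo (2 mL/kg qd, n = 20) or 3 and 10 mg/kg/day po by gavage qd (n = 15 per group). Tail-cuff blood pressure on day 0, 7, 14 and 21. Plasma taken at day 22 end. Unpaired t test, mean ± SEM.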

Rattus norvegicus [9] = assay: Effect on mortality in L-NAME-treated renin transgenic rat co-expressing RenTG(mRRen2)27 assessed as survival rate at 3 mg/kg administered qd via oral gavage up to 21 days (reference value: 25%); assay type: functional; settings: 504 h
Artery = assay: Inhibition of U46619-induced contractions in porcine coronary artery rings; assay type: functional; settings: Sus scrofa

Chain of Cytochrome P450 3A4 (P08684 whole entry): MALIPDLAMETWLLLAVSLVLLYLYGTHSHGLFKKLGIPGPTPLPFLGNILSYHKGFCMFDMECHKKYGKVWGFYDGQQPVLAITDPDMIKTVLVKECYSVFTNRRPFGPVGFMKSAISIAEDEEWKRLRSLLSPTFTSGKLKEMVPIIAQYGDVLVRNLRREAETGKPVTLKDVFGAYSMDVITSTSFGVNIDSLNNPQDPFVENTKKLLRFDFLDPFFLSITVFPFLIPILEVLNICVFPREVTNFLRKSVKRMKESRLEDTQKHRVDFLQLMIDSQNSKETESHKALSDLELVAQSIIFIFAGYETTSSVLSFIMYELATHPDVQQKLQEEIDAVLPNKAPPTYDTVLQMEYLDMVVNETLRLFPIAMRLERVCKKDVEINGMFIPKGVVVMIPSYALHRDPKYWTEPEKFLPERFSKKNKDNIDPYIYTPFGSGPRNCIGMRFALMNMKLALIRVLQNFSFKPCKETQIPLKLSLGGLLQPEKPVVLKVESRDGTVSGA

SMILES: COC(=O)Nc1c(N)nc(-c2nn(Cc3ccccc3F)c3ncc(F)cc23)nc1N [VERICIGUAT]
- clearance [1]: 3.33 mL/min/kg
- half-life [2]: 3.4 h
- half-life [3]: 6.2 h
- IC50 (Cytochrome P450 2B6): > 50000 nM
- IC50 (Cytochrome P450 2C8): > 50000 nM
- IC50 (Cytochrome P450 3A4): > 50000 nM
- Activity (Homo sapiens): inactive
- EC50 [4]: 1000 nM
- EC50 [5]: 39 nM
- EC50 [6]: 256 nM
- IC50 (Aorta): 692 nM
- IC50 (Saphenous artery): 5.8 nM
- Activity (Heart): Dose-dependent effect
- Activity (Rattus norvegicus [7]): Dose-dependent effect
- Activity (Rattus norvegicus [8]): Active
- survival at 3 mg/kg (Rattus norvegicus [9]): 70%
- IC50 (Artery): 956 nM
